pIC50: −log10 of the molar value.
molecular target: Cytochrome P450 2D6 (Homo sapiens, UniProt P10635); test: Inhibition of human CYP2D6 expressed in Escherichia coli JM109; format: ADME
How it was run: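 IC50 from inhibition of CYP2D6-catalysed MAMC O-demethylation; values are means of at least three independent experiments ± standard deviation.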

Chain of Cytochrome P450 2D6 (P10635 whole entry): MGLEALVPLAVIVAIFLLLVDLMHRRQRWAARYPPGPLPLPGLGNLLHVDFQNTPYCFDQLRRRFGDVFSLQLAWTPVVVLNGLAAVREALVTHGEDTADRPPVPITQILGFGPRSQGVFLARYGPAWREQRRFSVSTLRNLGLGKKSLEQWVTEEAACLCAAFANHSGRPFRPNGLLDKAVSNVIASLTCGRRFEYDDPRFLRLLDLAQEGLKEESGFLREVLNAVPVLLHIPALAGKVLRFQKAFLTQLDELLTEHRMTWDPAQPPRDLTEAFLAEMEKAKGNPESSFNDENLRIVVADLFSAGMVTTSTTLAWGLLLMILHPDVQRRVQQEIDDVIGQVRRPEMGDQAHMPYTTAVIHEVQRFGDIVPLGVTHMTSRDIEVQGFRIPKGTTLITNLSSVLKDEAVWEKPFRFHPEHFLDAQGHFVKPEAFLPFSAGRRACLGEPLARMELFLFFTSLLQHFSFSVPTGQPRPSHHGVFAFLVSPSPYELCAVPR

Structure (SMILES)	pIC50
CC(Cc1ccccc1)NC1CC2c3ccccc3CCc3cccc1c32 (configuration not stated)	6.82
c1ccc(CCNCCC2c3ccccc3Sc3ccccc32)cc1	6.59
CC1C2C=C(C=C3c4ccccc4CCc4ccccc43)CC1CC2 (configuration not stated)	6.68
Cc1ccc2c(c1)C(n1cccc1)c1cccnc1CC2 (configuration not stated)	4.40
CCCCCCCCCCCc1cccn1C1c2ccccc2CCc2ccccc21	5.24
C[N+]1(C)C2CCC1CC(OC1c3ccccc3C=Cc3ccccc31)C2 (configuration not stated)	4.22
Nc1ccccc1-c1nc(N)c2ccccc2n1	3.77
O=C1c2ccccc2C(O)C1C1c2ccccc2C=Cc2ccccc21 (configuration not stated)	4.22
CN(C)CCC1(O)c2ccccc2CCc2ccc3ccccc3c21 (configuration not stated)	7.22
Cn1ccnc1C(O)C=C(c1ccccc1)c1ccccc1 (configuration not stated)	4.82
CCC(=O)O/N=C1\c2ccccc2CCc2ncccc21	< 3.40
C(=C1c2ccccc2CCc2ccccc21)c1ccccc1	< 3.70
CCc1ccccc1C1(Br)C(=O)c2ccccc2C1=O	4.08
Fc1ccc(C(OCCN2CCC(CCCc3ccccc3)CC2)c2ccc(F)cc2)cc1	5.92
Oc1ccccc1/C=N/c1ccccc1 [2-((PHENYLIMINO)METHYL)PHENOL]	< 3.00
COc1ccc2c(c1)[C@]13CCCC[C@@H]1[C@H](C2)N(C)CC3 [DEXTROMETHORPHAN]	5.47
CCC(c1ccccc1)c1c(O)c2ccccc2oc1=O (configuration not stated) [PHENPROCOUMON]	3.28

Reference: ChEMBL document CHEMBL1146097, “Catalytic site prediction and virtual screening of cytochrome P450 2D6 substrates by consideration of water and rescoring in automated docking” (J Med Chem, 2006)
